Experimental data: ChEMBL document CHEMBL4706532, “New Seco-DSP derivatives as potent chemosensitizers” (Eur J Med Chem, 2020)
Calls of active or inactive are those of the source. The rule behind the calls is not given here.

Legend:
HUVEC = experiment: Cytotoxicity against human HUVEC cells assessed as reduction in cell viability at 10 uM incubated for 48 hrs by MTT assay; format: cell-based
Procedure, shortened: (§1)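 Cells plated at 3~5 × 10^3 per well and allowed 24 h before exposure to compound or DMSO (negative control) for 48 h. MTT was added for 4 h, formazan dissolved in DMSO and absorbance read at 490 nm. Inhibition was calculated relative to DMSO and blank.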

[1] = Cytotoxicity against human HOSEC cells assessed as reduction in cell viability at 10 uM incubated for 48 hrs by MTT assay; format: cell-based; settings: hose
Procedure, shortened: as §1, with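 “h. A2780/T and KB-VIN were grown in DMEM/F12 with 10% FBS, and HUVEC, HOSEC and T29 in RPMI-1640 with 10% FBS, all at 37 °C under 5% CO₂.” for “h.”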

[2] = Cytotoxicity against human T29 cells assessed as reduction in cell viability at 10 uM incubated for 48 hrs by MTT assay; format: cell-based; settings: t29, 48 h
Procedure, shortened: as §1, with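 “h. A2780/T and KB-VIN were grown in DMEM/F12 with 10% FBS, and HUVEC, HOSEC and T29 in RPMI-1640 with 10% FBS, all at 37 °C under 5% CO₂.” for “h.”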

A2780/Taxol [3] = experiment: Cytotoxicity against human A2780T cells assessed as reduction in cell viability at 10 uM incubated for 48 hrs by MTT assay; format: cell-based
Procedure, shortened: as §1, with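 “h. A2780/T and KB-VIN were grown in DMEM/F12 with 10% FBS, and HUVEC, HOSEC and T29 in RPMI-1640 with 10% FBS, all at 37 °C under 5% CO₂.” for “h.”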

[4] = Reversal of multidrug resistance activity in P-gp overexpressing human A2780T cells assessed as potentiation of PTX-induced cytotoxicity by measuring reversal ratio at 10 uM incubated for 48 hrs in presence of paclitaxel by MTT assay; format: functional, A2780/Taxol
Procedure, shortened: (§2)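 Resistant cells were plated at 3~5 × 10^3 per well, given 24 h, then co-treated with test compound plus a range of anticancer drug concentrations (PTX for A2780/T, VCR for KB-VIN, cisplatin for A2780/CDDP) or DMSO for 48 h. Read-out was by MTT, 4 h at 37 °C, with absorbance at 490 nm. Reversal ratio = IC50 (drug alone) / IC50 (drug with compound).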

[5] = Reversal of multidrug resistance activity in P-gp overexpressing human KB-VIN cells assessed as potentiation of VCR-induced cytotoxicity by measuring reversal ratio at 10 uM incubated for 48 hrs in presence of VCR by MTT assay; format: functional; procedure, shortened: as §2
[6] = Reversal of multidrug resistance activity in human A2780/CDDP cells assessed as potentiation of CDDP-induced cytotoxicity by measuring reversal ratio at 10 uM incubated for 48 hrs in presence of CDDP by MTT assay; format: functional; procedure, shortened: as §2
A2780/Taxol [7] = experiment: Increase in P-gp expression in human A2780T cells at 10 uM incubated for 48 hrs by western blot analysis; format: functional, cell-based
Procedure, shortened: (§3)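 A2780/T cells (about 5×10^5 per well) were allowed 24 h, then treated with compound at 10 µM for 48 h at 37 °C. Cells were lysed in RIPA buffer with 1 mM PMSF. Lysates (20 µg protein) were run on 12% SDS-PAGE and transferred to PVDF. Blots were blocked in 3% BSA and probed overnight at 4 °C with anti-P-gp or GAPDH antibody (1:1000), then with HRP secondary (1:10000) for 1 h. Detection was by ECL with densitometry.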

A2780T [8] = experiment: Inhibition of P-gp mediated multidrug resistance activity in human A2780T cells assessed as increase in intracellular DOX accumulation at 10 uM incubated for 4 hrs in presence of doxorubicin by flow cytometry; format: cell-based
Procedure, shortened: (§4)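 A2780/T cells were seeded at about 5×10^5 per well and left 24 h. […] Cells were washed three times with ice-cold PBS and resuspended in cold PBS. DOX autofluorescence was measured by flow cytometry and by fluorescence/confocal microscopy. Data are given as mean ± SD.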

Homo sapiens = organism: Homo sapiens; experiment: Stimulation of human membrane P-gp ATPase activity at 0.5 mM using MgATP as substrate preincubated with enzyme for 5 mins followed by substrate addition and measured after 120 mins by ADP-Glo luminescence assay relative to control; format: cell membranes; settings: time 125.0 min
Procedure, shortened: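 Reactions were started with 10 μL of 25 mM MgATP and run 120 min at 37 °C. ATP detection reagent was then added, and luminescence was read after about 20 min at room temperature (P-gp-Glo). Results are mean ± SD of three independent experiments.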

[9] = Cytotoxicity against human KB-VIN cells assessed as reduction in cell viability at 10 uM incubated for 48 hrs by MTT assay; format: cell-based
Procedure, shortened: as §1, with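 “h. A2780/T and KB-VIN were grown in DMEM/F12 with 10% FBS, and HUVEC, HOSEC and T29 in RPMI-1640 with 10% FBS, all at 37 °C under 5% CO₂.” for “h.”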

[10] = Reversal of multidrug resistance activity in P-gp overexpressing human A2780T cells assessed as potentiation of PTX-induced cytotoxicity by measuring reversal ratio at 1 uM incubated for 48 hrs in presence of paclitaxel by MTT assay; format: functional, A2780/Taxol; procedure, shortened: as §2
A2780/Taxol [11] = experiment: Decrease in P-gp expression in human A2780T cells at 10 uM incubated for 48 hrs by western blot analysis; format: functional, cell-based; procedure, shortened: as §3
A2780T [12] = experiment: Inhibition of P-gp mediated multidrug resistance activity in human A2780T cells assessed as increase in intracellular DOX accumulation at 10 uM incubated for 4 hrs in presence of doxorubicin by fluorescence microsocopy; format: cell-based; procedure, shortened: as §4
[13] = Reversal of multidrug resistance activity in P-gp overexpressing human A2780T cells assessed as potentiation of PTX-induced cytotoxicity by measuring reversal ratio at 200 nM incubated for 48 hrs in presence of paclitaxel by MTT assay

fold change (FC) (Homo sapiens) | SMILES | Activity (HUVEC) | Activity [1] | Activity [2] | Activity (A2780/Taxol [3]) | Ratio [4] | Ratio [5] | Ratio [6] | Activity (A2780/Taxol [7]) | inhibition (A2780T [8]) | Activity [9] | Ratio [10] | inhibition (A2780/Taxol [11]) | inhibition (A2780T [12]) | Ratio [13]
1.2 | CCOc1ccc2c(=O)cc(CC)oc2c1COC(=O)/C=C/c1ccccc1 | Non-Toxic | Non-Toxic | Non-Toxic | Non-Toxic | 503 | 633 | 0.92 | inactive | Active | Non-Toxic | 4.24 | inactive | Active | 1.05
1.2 | CCc1cc(=O)c2ccc(OC(C)C)c(COC(=O)Cc3cc(OC)c(OC)c(OC)c3)c2o1 | Non-Toxic | Non-Toxic | Non-Toxic | Non-Toxic | 576 | 604 | – | inactive | Active | Non-Toxic | 3.97 | inactive | Active | 1.05
1.2 | CCOc1ccc2c(=O)cc(CC)oc2c1COC(=O)Cc1cc(OC)c(OC)c(OC)c1 | Non-Toxic | Non-Toxic | Non-Toxic | Non-Toxic | 677 | 628 | 0.97 | inactive | Active | Non-Toxic | 4.13 | inactive | Active | 1.05
1.2 | CCOc1ccc2c(=O)cc(CC)oc2c1COC(=O)/C=C/c1ccc(OC)cc1 | Non-Toxic | Non-Toxic | Non-Toxic | Toxic | >1471 | 299 | 0.88 | inactive | Active | Non-Toxic | 128 | inactive | Active | 1.05
1.8 | COc1ccc(CCN(C)CCCC(C#N)(c2ccc(OC)c(OC)c2)C(C)C)cc1OC (configuration not stated) | – | – | – | – | – | – | – | – | Active | – | – | – | Active | –
